Test results from ChEMBL document CHEMBL3102739, “Synthesis and antiproliferative activity of conformationally restricted 1,2,3-triazole analogues of combretastatins in the sea urchin embryo model and against human cancer cell lines” (Bioorg Med Chem, 2014).

Experiments:
[1] = test system: MDA-MB-468; test: Growth inhibition of human MDA-MB-468 cells after 48 hrs by SRB assay; assay type: functional; conditions: MDA-MB-468, 48 h
[2] = Growth inhibition of human Hs578T cells after 48 hrs by SRB assay; assay type: functional; conditions: Hs-578T
[3] = test system: BT-549; test: Growth inhibition of human BT549 cells after 48 hrs by SRB assay; assay type: functional; conditions: BT-549, 48 h
[4] = test system: MDA-MB-231; test: Growth inhibition of human MDA-MB-231 cells after 48 hrs by SRB assay; assay type: functional; conditions: MDA-MB-231, 48 h
[5] = test system: DU-145; test: Growth inhibition of human DU145 cells after 48 hrs by SRB assay; assay type: functional; conditions: DU-145, 48 h
[6] = test system: MCF7; test: Growth inhibition of human MCF7 cells after 48 hrs by SRB assay; assay type: functional; conditions: MCF7, 48 h
[7] = Growth inhibition of human UO31 cells after 48 hrs by SRB assay; assay type: functional; conditions: UO-31, 48 h
[8] = test system: PC-3; test: Growth inhibition of human PC3 cells after 48 hrs by SRB assay; assay type: functional; conditions: PC-3, 48 h
[9] = test system: TK-10; test: Growth inhibition of human TK10 cells after 48 hrs by SRB assay; assay type: functional; conditions: TK-10, 48 h
[10] = Growth inhibition of human RXF393 cells after 48 hrs by SRB assay; assay type: functional; conditions: RXF 393, 48 h
[11] = test system: SN12C; test: Growth inhibition of human SN12C cells after 48 hrs by SRB assay; assay type: functional
[12] = test system: ACHN; test: Growth inhibition of human ACHN cells after 48 hrs by SRB assay; assay type: functional
[13] = test system: CAKI-1; test: Growth inhibition of human CAKI-1 cells after 48 hrs by SRB assay; assay type: functional; conditions: CAKI-1, 48 h
[14] = test system: 786-0; test: Growth inhibition of human 786-0 cells after 48 hrs by SRB assay; assay type: functional; conditions: 786-0, 48 h
[15] = test system: A498; test: Growth inhibition of human A498 cells after 48 hrs by SRB assay; assay type: functional; conditions: A498, 48 h
[16] = test system: SK-OV-3; test: Growth inhibition of human SKOV3 cells after 48 hrs by SRB assay; assay type: functional; conditions: SK-OV-3, 48 h
[17] = Growth inhibition of human NCI-ADR-RES cells after 48 hrs by SRB assay; assay type: functional
[18] = test system: OVCAR-8; test: Growth inhibition of human OVCAR8 cells after 48 hrs by SRB assay; assay type: functional; conditions: OVCAR-8, 48 h
[19] = Growth inhibition of human OVCAR4 cells after 48 hrs by SRB assay; assay type: functional; conditions: OVCAR-4, 48 h
[20] = Growth inhibition of human OVCAR5 cells after 48 hrs by SRB assay; assay type: functional; conditions: OVCAR-5, 48 h
[21] = test system: OVCAR-3; test: Growth inhibition of human OVCAR3 cells after 48 hrs by SRB assay; assay type: functional; conditions: OVCAR-3, 48 h
[22] = test system: IGROV-1; test: Growth inhibition of human IGROV1 cells after 48 hrs by SRB assay; assay type: functional; conditions: IGROV-1, 48 h
[23] = Growth inhibition of human UACC257 cells after 48 hrs by SRB assay; assay type: functional; conditions: UACC-257, 48 h
[24] = test system: UACC-62; test: Growth inhibition of human UACC62 cells after 48 hrs by SRB assay; assay type: functional; conditions: UACC-62, 48 h
[25] = test system: SK-MEL-5; test: Growth inhibition of human SK-MEL-5 cells after 48 hrs by SRB assay; assay type: functional; conditions: SK-MEL-5, 48 h
[26] = test system: SK-MEL-28; test: Growth inhibition of human SK-MEL-28 cells after 48 hrs by SRB assay; assay type: functional; conditions: SK-MEL-28, 48 h
[27] = test system: MDA-MB-435; test: Growth inhibition of human MDA-MB-435 cells after 48 hrs by SRB assay; assay type: functional; conditions: MDA-MB-435, 48 h
[28] = test system: M14; test: Growth inhibition of human M14 cells after 48 hrs by SRB assay; assay type: functional; conditions: M14, 48 h
[29] = test system: SNB-75; test: Growth inhibition of human SNB75 cells after 48 hrs by SRB assay; assay type: functional; conditions: SNB-75, 48 h
[30] = Growth inhibition of human SF539 cells after 48 hrs by SRB assay; assay type: functional; conditions: SF-539, 48 h
[31] = test system: SF-295; test: Growth inhibition of human SF295 cells after 48 hrs by SRB assay; assay type: functional; conditions: SF-295, 48 h
[32] = test system: SF-268; test: Growth inhibition of human SF268 cells after 48 hrs by SRB assay; assay type: functional; conditions: SF-268, 48 h
[33] = test system: SW-620; test: Growth inhibition of human SW620 cells after 48 hrs by SRB assay; assay type: functional; conditions: SW-620, 48 h
[34] = test system: KM12; test: Growth inhibition of human KM12 cells after 48 hrs by SRB assay; assay type: functional; conditions: KM12, 48 h
[35] = test system: HT-29; test: Growth inhibition of human HT-29 cells after 48 hrs by SRB assay; assay type: functional; conditions: HT-29, 48 h
[36] = test system: HCT-15; test: Growth inhibition of human HCT15 cells after 48 hrs by SRB assay; assay type: functional; conditions: HCT-15, 48 h
[37] = Growth inhibition of human HCC2998 cells after 48 hrs by SRB assay; assay type: functional; conditions: HCC 2998, 48 h
[38] = test system: HCT-116; test: Growth inhibition of human HCT116 cells after 48 hrs by SRB assay; assay type: functional; conditions: HCT-116, 48 h
[39] = test system: COLO 205; test: Growth inhibition of human COLO205 cells after 48 hrs by SRB assay; assay type: functional; conditions: COLO 205, 48 h
[40] = test system: NCI-H522; test: Growth inhibition of human NCI-H522 cells after 48 hrs by SRB assay; assay type: functional; conditions: NCI-H522, 48 h
[41] = test system: NCI-H460; test: Growth inhibition of human NCI-H460 cells after 48 hrs by SRB assay; assay type: functional; conditions: NCI-H460, 48 h
[42] = test system: NCI-H322M; test: Growth inhibition of human NCI-H322M cells after 48 hrs by SRB assay; assay type: functional
[43] = test system: NCI-H23; test: Growth inhibition of human NCI-H23 cells after 48 hrs by SRB assay; assay type: functional; conditions: NCI-H23, 48 h
[44] = test system: NCI-H226; test: Growth inhibition of human NCI-H226 cells after 48 hrs by SRB assay; assay type: functional; conditions: NCI-H226, 48 h
[45] = test system: HOP-62; test: Growth inhibition of human HOP62 cells after 48 hrs by SRB assay; assay type: functional; conditions: HOP-62, 48 h
[46] = test system: A549; test: Growth inhibition of human A549 cells after 48 hrs by SRB assay; assay type: functional; conditions: A549, 48 h
[47] = test system: RPMI-8226; test: Growth inhibition of human RPMI8226 cells after 48 hrs by SRB assay; assay type: functional; conditions: RPMI-8226, 48 h
[48] = test system: SR; test: Growth inhibition of human SR cells after 48 hrs by SRB assay; assay type: functional
[49] = test system: MOLT-4; test: Growth inhibition of human MOLT4 cells after 48 hrs by SRB assay; assay type: functional; conditions: MOLT-4, 48 h
[50] = test system: K562; test: Growth inhibition of human K562 cells after 48 hrs by SRB assay; assay type: functional; conditions: K562, 48 h
[51] = test system: CCRF-CEM; test: Growth inhibition of human CCRF-CEM cells after 48 hrs by SRB assay; assay type: functional
[52] = test system: HL-60(TB); test: Growth inhibition of human HL-60(TB) cells after 48 hrs by SRB assay; assay type: functional; conditions: HL-60, 48 h
[53] = test system: Paracentrotus lividus; test: Antimitotic activity against sea urchin embryo free-swimming blastula model assessed as embryo spinning compound treated at 8 to 10 hrs post-fertilization measured after 0.25 to 20 hrs; assay type: functional, Blastula stage
[54] = test system: Paracentrotus lividus; test: Antimitotic activity against sea urchin embryo model assessed as cleavage arrest of fertilized egg compound treated at 8 to 20 mins post-fertilization and 45 to 55 mins prior to first mitotic cycle completion measured 2.5 to 5.5 hrs post-fertilization; assay type: functional
Outline: (§1)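 Fertilized eggs are exposed 8–20 min after fertilization to 2-fold decreasing concentrations. Stocks are 10 mM in DMSO, then diluted 10-fold in 95% EtOH; final DMSO is at most 0.05% and EtOH at most 1%. Embryos are kept as a monolayer, up to 2000 embryos/mL, in filtered seawater at room temperature. The value is the threshold concentration giving cleavage alteration, embryo death before hatching or full mitotic arrest. Duplicates were run.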

[55] = test system: Paracentrotus lividus; test: Antimitotic activity against sea urchin embryo model assessed as cleavage alteration of fertilized egg compound treated at 8 to 20 mins post-fertilization and 45 to 55 mins prior to first mitotic cycle completion measured 2.5 to 5.5 hrs post-fertilization; assay type: functional; outline: as §1

Structure (SMILES): COc1ccc(-c2nn[nH]c2-c2cc(OC)c3c(c2)OCO3)cc1
- GI50 [1]: 19 nM
- GI50 [2]: 22 nM
- GI50 [3]: 121 nM
- GI50 [4]: 45 nM
- GI50 [5]: 32 nM
- GI50 [6]: < 10 nM
- GI50 [7]: 51 nM
- GI50 [8]: 35 nM
- GI50 [9]: 14700 nM
- GI50 [10]: 17 nM
- GI50 [11]: 61 nM
- GI50 [12]: 40 nM
- GI50 [13]: 11 nM
- GI50 [14]: 32 nM
- GI50 [15]: < 10 nM
- GI50 [16]: 23 nM
- GI50 [17]: < 10 nM
- GI50 [18]: 40 nM
- GI50 [19]: 518 nM
- GI50 [20]: 49 nM
- GI50 [21]: 10 nM
- GI50 [22]: 23 nM
- GI50 [23]: 23000 nM
- GI50 [24]: < 10 nM
- GI50 [25]: 29 nM
- GI50 [26]: 35 nM
- GI50 [27]: < 10 nM
- GI50 [28]: 13 nM
- GI50 [29]: 16 nM
- GI50 [30]: 17 nM
- GI50 [31]: < 10 nM
- GI50 [32]: 101 nM
- GI50 [33]: 14 nM
- GI50 [34]: 23 nM
- GI50 [35]: 34 nM
- GI50 [36]: < 10 nM
- GI50 [37]: 44 nM
- GI50 [38]: 19 nM
- GI50 [39]: 255 nM
- GI50 [40]: < 10 nM
- GI50 [41]: 11 nM
- GI50 [42]: 57 nM
- GI50 [43]: 33 nM
- GI50 [44]: 294 nM
- GI50 [45]: < 10 nM
- GI50 [46]: 24 nM
- GI50 [47]: 33 nM
- GI50 [48]: < 10 nM
- GI50 [49]: 63 nM
- GI50 [50]: < 10 nM
- GI50 [51]: 26 nM
- GI50 [52]: 23 nM
- EC [53]: 0.05 µM
- EC [54]: 0.002 µM
- EC [55]: 0.0005 µM
